From ChEMBL document CHEMBL3352181, “Novel phenyl and pyridyl substituted derivatives of isoindolines: Synthesis, antitumor activity and DNA binding features” (Eur J Med Chem, 2014)
Activity calls are given as the source filed them. The calls are words filed in the database; no cut-off is given here.

Tests used:
HepG2 [1] = assay: Induction of cell cycle arrest on human HepG2 cells assessed as accumulation at subG1 phase at 10 uM after 24 hrs by propidium iodide staining based flow cytometry (reference value: 4.8 +/- 0.6%); type: functional
In short: (§1)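 HepG2 or SW620 cells were seeded at 25000 per well. After 24 h they were treated, then harvested 24 or 48 h later. Attached cells were trypsinized, pooled with floating cells, PBS-washed and fixed in 70% ethanol. Cells were stained with PI 1 µg/mL plus RNase A 0.2 µg/mL, and 10 000 events were acquired by flow cytometry. Phase percentages come from DNA histograms, in duplicate, with ANOVA at p < 0.05.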

HepG2 [2] = assay: Induction of cell cycle arrest on human HepG2 cells assessed as accumulation at subG1 phase at 25 uM after 24 hrs by propidium iodide staining based flow cytometry (reference value: 4.8 +/- 0.6%); type: functional; in short: as §1
HepG2 [3] = assay: Induction of cell cycle arrest on human HepG2 cells assessed as accumulation at G1 phase at 10 uM after 24 hrs by propidium iodide staining based flow cytometry (reference value: 61.4 +/- 2.0%); type: functional
HepG2 [4] = assay: Induction of cell cycle arrest on human HepG2 cells assessed as accumulation at G1 phase at 25 uM after 24 hrs by propidium iodide staining based flow cytometry (reference value: 61.4 +/- 2.0%); type: functional
HepG2 [5] = assay: Induction of cell cycle arrest on human HepG2 cells assessed as accumulation at S phase at 10 uM after 24 hrs by propidium iodide staining based flow cytometry (reference value: 12.0 +/- 10.2%); type: functional
HepG2 [6] = assay: Induction of cell cycle arrest on human HepG2 cells assessed as accumulation at S phase at 25 uM after 24 hrs by propidium iodide staining based flow cytometry (reference value: 12.0 +/- 10.2%); type: functional; in short: as §1
HepG2 [7] = assay: Induction of cell cycle arrest on human HepG2 cells assessed as accumulation at G2/M phase at 10 uM after 24 hrs by propidium iodide staining based flow cytometry (reference value: 26.6 +/- 12.2%); type: functional
HepG2 [8] = assay: Induction of cell cycle arrest on human HepG2 cells assessed as accumulation at G2/M phase at 25 uM after 24 hrs by propidium iodide staining based flow cytometry (reference value: 26.6 +/- 12.2%); type: functional
HepG2 [9] = assay: Induction of cell cycle arrest on human HepG2 cells assessed as accumulation at subG1 phase at 10 uM after 48 hrs by propidium iodide staining based flow cytometry (reference value: 1.9%); type: functional; in short: as §1
HepG2 [10] = assay: Induction of cell cycle arrest on human HepG2 cells assessed as accumulation at subG1 phase at 25 uM after 48 hrs by propidium iodide staining based flow cytometry (reference value: 1.9%); type: functional; in short: as §1
HepG2 [11] = assay: Induction of cell cycle arrest on human HepG2 cells assessed as accumulation at G1 phase at 10 uM after 48 hrs by propidium iodide staining based flow cytometry (reference value: 62.1 +/- 4.9%); type: functional
HepG2 [12] = assay: Induction of cell cycle arrest on human HepG2 cells assessed as accumulation at G1 phase at 25 uM after 48 hrs by propidium iodide staining based flow cytometry (reference value: 62.1 +/- 4.9%); type: functional
HepG2 [13] = assay: Induction of cell cycle arrest on human HepG2 cells assessed as accumulation at S phase at 10 uM after 48 hrs by propidium iodide staining based flow cytometry (reference value: 6.8 +/- 5.3%); type: functional
HepG2 [14] = assay: Induction of cell cycle arrest on human HepG2 cells assessed as accumulation at S phase at 25 uM after 48 hrs by propidium iodide staining based flow cytometry (reference value: 6.8 +/- 5.3%); type: functional; in short: as §1
HepG2 [15] = assay: Induction of cell cycle arrest on human HepG2 cells assessed as accumulation at G2/M phase at 10 uM after 48 hrs by propidium iodide staining based flow cytometry (reference value: 31.1 +/- 0.4%); type: functional
HepG2 [16] = assay: Induction of cell cycle arrest on human HepG2 cells assessed as accumulation at G2/M phase at 25 uM after 48 hrs by propidium iodide staining based flow cytometry (reference value: 31.1 +/- 0.4%); type: functional
HepG2 [17] = assay: Induction of apoptosis in human HepG2 cells assessed as enlarged cells level at 25 uM after 24 hrs by Annexin V-Fluos staining based fluorescent microscopy; type: functional, cell-based
In short: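 Cells seeded on chamber slides at 4000 per well and treated 24 h (HepG2 at 25 or 50 µM; SW620 at 50 µM). Incubated 15 min with Annexin V-Fluos reagent plus propidium iodide, washed in PBS, and examined by fluorescence microscopy for morphology and labelling.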

[18] = target: T1, DNA topoisomerase 1 (Homo sapiens) (UniProt P11387); assay: Inhibition of human topoisomerase 1 assessed as topoisomerase poison activity by measuring generation of open circular DNA using supercoiled pUC19 DNA at 5 to 50 uM by agarose gel electrophoresis
T1 sequence (whole entry): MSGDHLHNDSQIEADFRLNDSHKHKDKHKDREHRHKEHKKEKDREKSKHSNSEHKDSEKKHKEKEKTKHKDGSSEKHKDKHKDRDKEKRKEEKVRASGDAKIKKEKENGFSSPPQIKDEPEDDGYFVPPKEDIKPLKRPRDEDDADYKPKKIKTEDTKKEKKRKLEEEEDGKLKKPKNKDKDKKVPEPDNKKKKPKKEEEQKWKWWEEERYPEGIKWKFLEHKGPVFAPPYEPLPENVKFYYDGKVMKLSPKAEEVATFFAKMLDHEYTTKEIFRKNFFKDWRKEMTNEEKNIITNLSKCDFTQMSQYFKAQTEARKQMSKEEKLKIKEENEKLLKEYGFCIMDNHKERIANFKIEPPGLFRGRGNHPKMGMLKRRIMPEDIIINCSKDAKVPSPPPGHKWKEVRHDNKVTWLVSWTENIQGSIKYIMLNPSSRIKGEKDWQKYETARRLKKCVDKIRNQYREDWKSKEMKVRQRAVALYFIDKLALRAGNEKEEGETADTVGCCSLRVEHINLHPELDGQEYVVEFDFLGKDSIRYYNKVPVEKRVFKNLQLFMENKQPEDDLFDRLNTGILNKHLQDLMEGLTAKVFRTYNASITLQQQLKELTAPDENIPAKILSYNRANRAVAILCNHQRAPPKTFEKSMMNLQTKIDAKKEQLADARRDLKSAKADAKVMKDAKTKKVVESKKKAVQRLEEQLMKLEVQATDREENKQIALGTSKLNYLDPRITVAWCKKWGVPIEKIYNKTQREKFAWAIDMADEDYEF
In short: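 Supercoiled pUC19 plasmid was incubated with human topoisomerase I and graded compound concentrations. Reactions were stopped with SDS and proteinase K. DNA forms were resolved on 1% agarose in TBE (2 h, 120 V), post-stained with ethidium bromide and photographed under UV. Poisoning was read as appearance of nicked DNA, with camptothecin as the positive control.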

MCF7 = assay: Antiproliferative activity against human MCF7 cells assessed as inhibition of cell proliferation after 72 hrs by MTT assay; type: functional, cell-based
In short: (§2)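 Cells grown as monolayers in DMEM with 10% FBS, 2 mM L-glutamine, penicillin/streptomycin, 37 °C, 5% CO2. Seeded at 5000/well on day 0. Compounds added after 24 h as five serial dilutions (0,01 to 100 µM), DMSO ≤0.1%, then 72 h. MTT read-out converted to percentage growth. IC50 by linear regression; quadruplicates in three experiments.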

[19] = (§3) Antiproliferative activity against human SW620 cells assessed as inhibition of cell proliferation after 72 hrs by MTT assay; type: functional, cell-based, SW-620; conditions: Homo sapiens, SW-620, 72 h; in short: as §2
SW-620 = assay: as §3; type: functional, cell-based; in short: as §2
HepG2 [20] = assay: Antiproliferative activity against human HepG2 cells assessed as inhibition of cell proliferation after 72 hrs by MTT assay; type: functional, cell-based; in short: as §2
BJ = assay: Antiproliferative activity against human BJ cells assessed as inhibition of cell proliferation after 72 hrs by MTT assay; type: cell-based; conditions: 72 h; in short: as §2
HeLa = assay: Antiproliferative activity against human HeLa cells assessed as inhibition of cell proliferation after 72 hrs by MTT assay; type: functional, cell-based; in short: as §2

## N#Cc1ccc(/N=C2\c3ccccc3CN2c2ccc(C#N)cc2)cc1
HepG2 [1]
  Activity: 13.3%
HepG2 [2]
  Activity: 15.7%
HepG2 [3]
  Activity: 54.1%
HepG2 [4]
  Activity: 45.9%
HepG2 [5]
  Activity: 26.7%
HepG2 [6]
  Activity: 16.8%
HepG2 [7]
  Activity: 19.2%
HepG2 [8]
  Activity: 37.3%
HepG2 [9]
  Activity: 5.2%
HepG2 [10]
  Activity: 5.7%
HepG2 [11]
  Activity: 0%
HepG2 [12]
  Activity: 0%
HepG2 [13]
  Activity: 0%
HepG2 [14]
  Activity: 0%
HepG2 [15]
  Activity: 100%
HepG2 [16]
  Activity: 100%
HepG2 [17]
  Activity: Active
[18]
  inhibition: inactive
MCF7
  inhibition: Dose-dependent effect
MCF7; Homo sapiens, MCF7, 72 h
  IC50: 46.1 µM
[19]
  IC50: 77.2 µM
SW-620
  inhibition: Dose-dependent effect
HepG2 [20]
  inhibition: Dose-dependent effect
HepG2 [20]; HepG2, 72 h
  IC50: 4.68 µM
BJ; Homo sapiens, BJ
  IC50: 75.2 µM
BJ; human, bj
  inhibition (INH): Dose-dependent effect
HeLa
  inhibition: Dose-dependent effect
HeLa; Homo sapiens, HeLa, 72 h
  IC50: 50 µM
